Measurements published in ChEMBL document CHEMBL3877264, “Quinolidene-rhodanine conjugates: Facile synthesis and biological evaluation” (Eur J Med Chem, 2017).
In brackets after ≈: the same amount, converted by molar mass.

Legend:
Format in all cases: functional
Staphylococcus aureus [1] = test: Antibacterial activity against of Staphylococcus aureus NCIM 2010 measured after 12 hrs; settings: NCIM 2010, 12 h
Outline: (§1)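 Bacteria grown in LB at 37 °C and 180 rpm to OD 1. Compounds added to wells, then 0.1% inoculum of 1 OD culture (620 nm). Growth read as OD at 620 nm after 8 h for gram-negative and after 12 h for gram-positive strains.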

[2] = Antifungal activity against Cryptococcus neoformans NCIM 576 by standard agar method
Outline: (§2)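 MICs determined by standard agar method; DMSO as solvent control.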

Pseudomonas fluorescens [3] = test: Antibacterial activity against Pseudomonas fluorescens NCIM 2036 measured after 8 hrs; settings: NCIM 2036, 8 h; outline: as §1
Escherichia coli [4] = test: Growth inhibition of Escherichia coli NCIM 2688 at 10 ug/ml measured after 8 hrs relative to control; settings: NCIM 2688, 8 h, read-out: GI; outline: as §1
Staphylococcus aureus [5] = test: Growth inhibition of Staphylococcus aureus NCIM 2010 at 10 ug/ml measured after 12 hrs relative to control; settings: NCIM 2010, 12 h, read-out: GI; outline: as §1
Bacillus subtilis [6] = test: Antibacterial activity against Bacillus subtilis NCIM 2079 measured after 12 hrs; settings: NCIM 2079, 12 h; outline: as §1
Escherichia coli [7] = test: Growth inhibition of Escherichia coli NCIM 2688 at 30 ug/ml measured after 8 hrs relative to control; settings: NCIM 2688, 8 h, read-out: GI; outline: as §1
Aspergillus flavus = test: Antifungal activity against Aspergillus flavus NCIM 539 by standard agar method; outline: as §2
[8] = system: Mycobacterium tuberculosis; test: Growth inhibition of Mycobacterium bovis BCG ATCC 35743 at dormant stage at 3 ug/ml measured after 12 days by nitrate reductase dye based two fold dilution method relative to control; settings: BCG str. ATCC 35743, 288 h, read-out: GI
Outline: (§3)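 M. bovis BCG was grown in Dubos medium and assayed in Mycobacterium pheli minimal medium (pH 6.6), with compounds from DMSO stocks. Incubation lasted 8 days for active and 12 days for dormant cultures. Viability was read by nitrate reductase at 540 nm against cell-free blanks, with vehicle set as 100% growth. Primary screen was at 30, 10 and 3 µg/ml, in triplicate, mean ± SD. MIC was taken from dose-response curves.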

[9] = system: Mycobacterium tuberculosis; test: Growth inhibition of Mycobacterium bovis BCG ATCC 35743 at dormant stage at 30 ug/ml measured after 12 days by nitrate reductase dye based two fold dilution method relative to control; settings: BCG str. ATCC 35743, 288 h, read-out: GI; outline: as §3
[10] = system: Mycobacterium tuberculosis; test: Growth inhibition of Mycobacterium tuberculosis H37Ra ATCC 25177 at dormant stage measured after 12 days by XTT dye based two fold dilution method; settings: H37Ra ATCC 25177, 288 h
Outline: (§4)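 MTB H37Ra was grown in Dubos medium, then exposed in Mycobacterium pheli minimal medium (pH 6.6) to compounds dissolved in DMSO. The assay ended on day 8 (active) or day 12 (dormant). Viable cells were measured by XTT reduction menadione assay at 470 nm, blank-corrected, relative to vehicle control. Triplicates were expressed as mean ± SD. MIC came from dose-response curves.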

[11] = Antifungal activity against Fusarium oxysporum NCIM 1332 by standard agar method; outline: as §2
Bacillus subtilis [12] = test: Growth inhibition of Bacillus subtilis NCIM 2079 at 10 ug/ml measured after 12 hrs relative to control; settings: NCIM 2079, 12 h, read-out: GI; outline: as §1
Escherichia coli [13] = test: Growth inhibition of Escherichia coli NCIM 2688 at 3 ug/ml measured after 8 hrs relative to control; settings: NCIM 2688, 8 h, read-out: GI; outline: as §1
Pseudomonas fluorescens [14] = test: Growth inhibition of Pseudomonas fluorescens NCIM 2036 at 10 ug/ml measured after 8 hrs relative to control; settings: NCIM 2036, 8 h, read-out: GI; outline: as §1
[15] = system: Mycobacterium tuberculosis; test: Growth inhibition of Mycobacterium bovis BCG ATCC 35743 at active stage measured after 8 days by nitrate reductase dye based two fold dilution method; settings: BCG str. ATCC 35743, 192 h; outline: as §3
[16] = system: Mycobacterium tuberculosis; test: Growth inhibition of Mycobacterium bovis BCG ATCC 35743 at dormant stage at 10 ug/ml measured after 12 days by nitrate reductase dye based two fold dilution method relative to control; settings: BCG str. ATCC 35743, 288 h, read-out: GI; outline: as §3
Bacillus subtilis [17] = test: Growth inhibition of Bacillus subtilis NCIM 2079 at 3 ug/ml measured after 12 hrs relative to control; settings: NCIM 2079, 12 h, read-out: GI; outline: as §1
[18] = system: Mycobacterium tuberculosis; test: Growth inhibition of Mycobacterium bovis BCG ATCC 35743 at dormant stage measured after 12 days by nitrate reductase dye based two fold dilution method; settings: BCG str. ATCC 35743, 288 h; outline: as §3
Candida albicans = test: Antifungal activity against Candida albicans NCIM 3471 by standard agar method; outline: as §2
Pseudomonas fluorescens [19] = test: Growth inhibition of Pseudomonas fluorescens NCIM 2036 at 3 ug/ml measured after 8 hrs relative to control; settings: NCIM 2036, 8 h, read-out: GI; outline: as §1
Bacillus subtilis [20] = test: Growth inhibition of Bacillus subtilis NCIM 2079 at 30 ug/ml measured after 12 hrs relative to control; settings: NCIM 2079, 12 h, read-out: GI; outline: as §1
Pseudomonas fluorescens [21] = test: Growth inhibition of Pseudomonas fluorescens NCIM 2036 at 30 ug/ml measured after 8 hrs relative to control; settings: NCIM 2036, 8 h, read-out: GI; outline: as §1
[22] = system: Mycobacterium tuberculosis; test: Growth inhibition of Mycobacterium tuberculosis H37Ra ATCC 25177 at active stage measured after 8 days by XTT dye based two fold dilution method; settings: H37Ra ATCC 25177, 192 h; outline: as §4
Escherichia coli [23] = test: Antibacterial activity against Escherichia coli NCIM 2688 measured after 8 hrs; settings: NCIM 2688, 8 h; outline: as §1
Staphylococcus aureus [24] = test: Growth inhibition of Staphylococcus aureus NCIM 2010 at 3 ug/ml measured after 12 hrs relative to control; settings: NCIM 2010, 12 h, read-out: GI; outline: as §1
Aspergillus niger = test: Antifungal activity against Aspergillus niger NCIM 1196 by standard agar method; outline: as §2
Staphylococcus aureus [25] = test: Growth inhibition of Staphylococcus aureus NCIM 2010 at 30 ug/ml measured after 12 hrs relative to control; settings: NCIM 2010, 12 h, read-out: GI; outline: as §1

Compound | MIC (Staphylococcus aureus [1]) [mg/L] | MIC [2] [mg/L] | MIC (Pseudomonas fluorescens [3]) [mg/L] | inhibition of growth at 10 µg/mL (Escherichia coli [4]) [%] | inhibition of growth at 10 µg/mL (Staphylococcus aureus [5]) [%] | MIC (Bacillus subtilis [6]) [mg/L] | inhibition of growth at 30 µg/mL (Escherichia coli [7]) [%] | MIC (Aspergillus flavus) [mg/L] | inhibition of growth at 3 µg/mL [8] [%] | inhibition of growth at 30 µg/mL [9] [%] | IC50 [10] [mg/L] | IC90 [10] [mg/L] | MIC [11] [mg/L] | inhibition of growth at 10 µg/mL (Bacillus subtilis [12]) [%] | inhibition of growth at 3 µg/mL (Escherichia coli [13]) [%] | inhibition of growth at 10 µg/mL (Pseudomonas fluorescens [14]) [%] | IC50 [15] [mg/L] | IC90 [15] [mg/L] | inhibition of growth at 10 µg/mL [16] [%] | inhibition of growth at 3 µg/mL (Bacillus subtilis [17]) [%] | other results
Cc1ccc2nc(Cl)c(/C=C3\SC(=S)NC3=O)cc2c1 | > 30 | 150 (≈ 468 µM) | > 30 | -6.34 | -30.8 | > 30 | -7.51 | 125 (≈ 390 µM) | -19.3 | -24.3 | > 30 | > 30 | 100 (≈ 312 µM) | -3.58 | -7.51 | 17.5 | > 30 | > 30 | -18.4 | -8.73 | IC50 [18]: > 30 mg/L; IC90 [18]: > 30 mg/L; MIC (Candida albicans): 175 mg/L (≈ 545 µM); inhibition of growth at 3 µg/mL (Pseudomonas fluorescens [19]): 23.9%; inhibition of growth at 30 µg/mL (Bacillus subtilis [20]): -16.6%; inhibition of growth at 30 µg/mL (Pseudomonas fluorescens [21]): 18.4%; IC50 [22]: > 30 mg/L; IC90 [22]: > 30 mg/L; MIC (Escherichia coli [23]): > 30 mg/L; inhibition of growth at 3 µg/mL (Staphylococcus aureus [24]): -49.2%; MIC (Aspergillus niger): 125 mg/L (≈ 390 µM); inhibition of growth at 30 µg/mL (Staphylococcus aureus [25]): -44%
O=C(O)CCN1C(=O)/C(=C/c2cc3ccccc3nc2Cl)SC1=S | > 30 | 50 (≈ 132 µM) | > 30 | -52.5 | -20.6 | > 30 | -59 | 50 (≈ 132 µM) | -3.3 | 49.1 | > 30 | > 30 | 125 (≈ 330 µM) | 6.32 | -47.5 | -0.29 | > 30 | > 30 | -18.9 | 3 | IC50 [18]: > 30 mg/L; IC90 [18]: > 30 mg/L; MIC (Candida albicans): 100 mg/L (≈ 264 µM); inhibition of growth at 3 µg/mL (Pseudomonas fluorescens [19]): -48%; inhibition of growth at 30 µg/mL (Bacillus subtilis [20]): 6.41%; inhibition of growth at 30 µg/mL (Pseudomonas fluorescens [21]): -6.76%; IC50 [22]: > 30 mg/L; IC90 [22]: > 30 mg/L; MIC (Escherichia coli [23]): > 30 mg/L; inhibition of growth at 3 µg/mL (Staphylococcus aureus [24]): -28.2%; MIC (Aspergillus niger): 75 mg/L (≈ 198 µM); inhibition of growth at 30 µg/mL (Staphylococcus aureus [25]): -22.9%
O=C(O)CN1C(=O)/C(=C/c2cc3cc(Cl)ccc3nc2Cl)SC1=S | > 30 | 125 (≈ 313 µM) | > 30 | -12.4 | 3.88 | > 30 | -14 | 150 (≈ 376 µM) | -9.46 | 9.92 | > 30 | > 30 | 150 (≈ 376 µM) | -12.6 | -12.7 | -1.23 | > 30 | > 30 | 2.07 | -4.86 | IC50 [18]: > 30 mg/L; IC90 [18]: > 30 mg/L; MIC (Candida albicans): 125 mg/L (≈ 313 µM); inhibition of growth at 3 µg/mL (Pseudomonas fluorescens [19]): -72.5%; inhibition of growth at 30 µg/mL (Bacillus subtilis [20]): 1.23%; inhibition of growth at 30 µg/mL (Pseudomonas fluorescens [21]): -2.12%; IC50 [22]: > 30 mg/L; IC90 [22]: > 30 mg/L; MIC (Escherichia coli [23]): > 30 mg/L; inhibition of growth at 3 µg/mL (Staphylococcus aureus [24]): -1.15%; MIC (Aspergillus niger): 100 mg/L (≈ 250 µM); inhibition of growth at 30 µg/mL (Staphylococcus aureus [25]): -32.2%
